# Measured values as given in ChEMBL document CHEMBL3120104, “Discovery of the first C-nucleoside HCV polymerase inhibitor (GS-6620) with demonstrated antiviral response in HCV infected patients” (J Med Chem, 2014).
# Experiments:
# Hepatitis C virus [1] = experiment: Antiviral activity against HCV genotype 1 infected in human patient assessed as viral load reduction at 900 mg administered as tablet formulation bid for 5 days relative to baseline control; type: functional, Hepacivirus hominis
# Procedure, shortened: (§1)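 Randomized, double-blind, placebo-controlled, multiple-dose, dose-escalation trial in treatment-naive patients chronically infected with HCV genotype 1. Cohorts had eight active and two placebo subjects. Doses ran from 50 mg once daily to 900 mg BID, fed or fasted, for 5 days. Read-out was median viral load change (log10 IU/mL) from baseline.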
# Hepatitis C virus [2] = experiment: Antiviral activity against HCV genotype 1 infected in human patient assessed as viral load reduction at 900 mg, bid relative to placebo; type: functional, Hepacivirus hominis
# [3] = Metabolic stability in serum (unknown origin); type: ADME
# Homo sapiens = experiment: Toxicity in human patient infected with HCV genotype 1 administered twice a day for 5 days; type: organism-based; conditions: in vivo, 120 h
# Procedure, shortened: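 Randomized, double-blind, placebo-controlled multiple-dose escalation in treatment-naive patients chronically infected with HCV genotype 1. Nine cohorts (8 active, 2 placebo each) received 50 mg once daily up to 900 mg BID, fed or fasted, for 5 days. Safety, tolerability and viral load were assessed.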
# Hepatitis C virus [4] = experiment: Antiviral activity against HCV genotype 2a; type: functional, organism-based, Hepacivirus hominis; conditions: pooled result: one value given for 8 cell lines, strains, targets or settings
# Procedure, shortened: (§2)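 Multiplex replicon assay carrying a renilla luciferase reporter, with stable GT1b, 1a and 2a replicons and chimeric 2b, 3a, 4a, 5a and 6a replicons. 2000 replicon cells/well in medium without Geneticin. Ten-step 1:3 serial dilutions, four replicates, 0.44% DMSO final. Incubated 3 days at 37 °C, 5% CO₂. Luminescence normalised to DMSO wells and to protease-inhibitor (ITMN-191) wells. EC50 from a four-parameter Hill fit.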
# Hepatitis C virus [5] = experiment: Antiviral activity against HCV genotype 1 infected in human patient assessed as viral load reduction at 450 mg administered as solution bid relative to baseline control; type: functional, Hepacivirus hominis; procedure, shortened: as §1
# [6] = target: DNA-directed RNA polymerase, mitochondrial (Homo sapiens) (UniProt O00411); experiment: Inhibition of mitochondrial RNA polymerase (unknown origin) assessed as inhibition of single nucleotide incorporation; conditions: concentration not given here
# Procedure, shortened: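 Reactions started with 500 μM (final) natural NTP or NTP analog. Time-point aliquots were quenched in EDTA/formamide, heated to 65 °C, resolved on 20% polyacrylamide/8 M urea gels, and product formation quantified by phosphorimaging.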
# [7] = Toxicity in po dosed Sprague-Dawley rat assessed as necrosis in organs administered qd for 7 days; type: organism-based; conditions: in vivo
# Rattus norvegicus = experiment: Toxicity in Sprague-Dawley rat assessed as death at 20 to 40 mg/kg, po qd for 7 days; type: organism-based; design: dose 20-40 mg/kg, route oral; conditions: in vivo, 168 h
# [8] = Inhibition of HCV genotype 1b recombinant NS5B RNA dependent RNA polymerase using sshRNA as substrate incubated for 5 mins prior to compound addition measured after 90 mins in presence of [33P]GTP
# Hepatitis C virus [9] = experiment: Antiviral activity against HCV genotype 1b infected in human HuH7 cells assessed as inhibition of viral replication after 3 days by luminescence assay; type: functional, organism-based, Hepacivirus hominis; conditions: Huh-7, 72 h; procedure, shortened: as §2
# Hepatitis C virus [10] = experiment: Selectivity ratio of EC50 for HCV harboring NS5B RNA dependent RNA polymerase S282T mutant to EC50 for wild-type HCV; type: functional, Hepacivirus hominis
# Syrian golden hamster [11] = experiment: Cmax in golden syrian hamster assessed as liver triphosphate level at 5 mg/kg, po by LC/MS/MS analysis; type: ADME, organism-based, Mesocricetus auratus; design: dose 5 mg/kg, route oral; conditions: in vivo
# Procedure, shortened: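 Groups of 12 Golden Syrian hamsters were dosed orally at 5 mg-equiv/kg. Vehicle was EtOH/PEG400/water buffered with 50 mM pH 4 citrate at 2.5 mg-equiv/mL. Liver was homogenized in four volumes of ice-cold 0.1% KOH/67 mM EDTA in 70% MeOH containing 0.25 μM Cl-ATP, then centrifuged, dried and reconstituted in 1 mM ammonium phosphate pH 7.0. Triphosphate was measured by LC/MS/MS, with endogenous ATP checked for sample stability.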
# [12] = Lipophilicity, log D of the compound by HPLC/UV method; type: physicochemical
# Procedure, shortened: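 A 10 mM DMSO stock was diluted 1:100 into 1:1 acetonitrile/water, shaken 30 min, and analysed by HPLC/UV on a C18 column with 20 mM ammonium acetate/acetonitrile mobile phase.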
# [13] = Toxicity in rat after 7 days; type: organism-based; conditions: in vivo
# Procedure, shortened: (§3)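 Nonclinical 7-day toxicology study with daily dosing up to 300 mg/(kg day) in rats and up to 75 mg/(kg day) in dogs; NOAEL set from test-article related findings.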
# [14] = Cytotoxicity against human HuH7 cells after 3 days by fluorescence assay; type: cell-based; conditions: Huh-7 cells
# Procedure, shortened: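 Huh-7 HCV replicon cells were seeded at 2000 cells/well in medium without Geneticin. Compounds were added as ten-point 1:3 DMSO dilutions in quadruplicate (final DMSO 0.44%), with […] as the 100% cytotoxicity control. After 3 days at 37 °C, cells were washed and given 400 nM calcein AM for 30 min at RT, and fluorescence read at ex 490/em 520 nm. Signal was normalized to DMSO and puromycin wells, and CC50 taken from a four-parameter Hill fit.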
# [15] = Toxicity in dog after 7 days; type: organism-based, Canis lupus familiaris; conditions: in vivo; procedure, shortened: as §3
# [16] = Efflux ratio of apparent permeability across human Caco2 cells at 100 uM; type: ADME, cell-based; conditions: Caco-2
# Procedure, shortened: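 Caco-2 monolayers grown to confluence for at least 21 days; membrane integrity checked by TEER after equilibration in transport buffer. Compound added to apical or basolateral side (duplicate wells) to give forward and reverse permeability. Receiver samples taken at 1 and 2 h, acetonitrile-precipitated, and quantified by LC/MS/MS. Papp calculated from receiver slope, volume and monolayer area. Recovery also measured.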
# Syrian golden hamster [17] = experiment: Cmax in golden syrian hamster assessed as liver triphosphate level at 1 mg/kg, iv by LC/MS/MS analysis; type: ADME, organism-based, Mesocricetus auratus; design: dose 1 mg/kg, route intravenous; conditions: in vivo
# Procedure, shortened: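 Golden Syrian hamsters in groups of 12, dosed iv at 1 mg-equiv/kg in EtOH/PEG400/water adjusted to pH 4 with HCl (0.5 mg-equiv/mL). Liver homogenised in ice-cold 70% MeOH with 0.1% KOH, 67 mM EDTA and 0.25 μM Cl-ATP internal standard, then centrifuged, dried and reconstituted. Triphosphate measured by LC/MS/MS; endogenous ATP checked for sample stability.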
# [18] = Oral absorption in beagle dog at 5 mg/kg, po by LC/MS/MS analysis; type: ADME, organism-based, Canis lupus familiaris; design: dose 5 mg/kg, route oral; conditions: in vivo
# Procedure, shortened: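 Naive male beagle dogs were dosed once, orally at 5 mg/kg in EtOH/PEG 400/50 mM citrate buffer pH 4 (5/40/55), or intravenously at 0.5 mg/kg for reference. Plasma was sampled over 24 h and processed by acetonitrile precipitation. Bioavailability %F = AUC_po × Dose_iv / (AUC_iv × Dose_po).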
# Sequence of DNA-directed RNA polymerase, mitochondrial (Homo sapiens) (O00411 whole entry): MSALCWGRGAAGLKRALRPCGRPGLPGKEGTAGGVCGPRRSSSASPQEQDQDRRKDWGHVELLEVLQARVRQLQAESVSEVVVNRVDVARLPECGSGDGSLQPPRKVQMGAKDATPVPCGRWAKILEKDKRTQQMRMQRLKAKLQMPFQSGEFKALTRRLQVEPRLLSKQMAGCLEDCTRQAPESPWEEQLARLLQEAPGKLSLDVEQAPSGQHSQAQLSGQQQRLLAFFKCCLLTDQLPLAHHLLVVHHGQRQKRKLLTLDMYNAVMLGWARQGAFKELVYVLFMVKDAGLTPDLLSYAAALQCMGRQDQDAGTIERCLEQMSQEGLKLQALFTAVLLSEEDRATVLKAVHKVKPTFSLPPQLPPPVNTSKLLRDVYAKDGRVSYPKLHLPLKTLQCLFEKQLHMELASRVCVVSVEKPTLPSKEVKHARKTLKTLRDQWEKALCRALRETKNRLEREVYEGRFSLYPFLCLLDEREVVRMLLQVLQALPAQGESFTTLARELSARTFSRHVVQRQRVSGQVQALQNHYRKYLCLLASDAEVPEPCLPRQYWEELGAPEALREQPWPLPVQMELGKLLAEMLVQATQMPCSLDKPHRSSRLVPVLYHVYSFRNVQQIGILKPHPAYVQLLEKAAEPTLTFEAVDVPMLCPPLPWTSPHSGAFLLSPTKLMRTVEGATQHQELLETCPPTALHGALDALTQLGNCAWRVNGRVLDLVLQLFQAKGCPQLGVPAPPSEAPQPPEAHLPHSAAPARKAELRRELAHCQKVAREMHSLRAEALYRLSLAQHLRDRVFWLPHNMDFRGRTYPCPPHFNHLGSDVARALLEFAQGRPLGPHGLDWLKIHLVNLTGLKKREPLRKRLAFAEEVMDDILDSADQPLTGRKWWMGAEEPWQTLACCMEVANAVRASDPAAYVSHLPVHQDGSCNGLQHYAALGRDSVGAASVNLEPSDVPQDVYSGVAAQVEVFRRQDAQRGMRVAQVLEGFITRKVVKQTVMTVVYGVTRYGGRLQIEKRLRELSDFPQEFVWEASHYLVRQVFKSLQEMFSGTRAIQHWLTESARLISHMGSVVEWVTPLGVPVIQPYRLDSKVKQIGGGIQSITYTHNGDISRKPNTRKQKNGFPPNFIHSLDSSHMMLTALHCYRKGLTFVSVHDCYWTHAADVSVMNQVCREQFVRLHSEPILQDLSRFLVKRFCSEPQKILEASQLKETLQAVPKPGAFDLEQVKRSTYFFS
compound,measurement,setting,value
CC(C)OC(=O)[C@H](C)N[P@](=O)(OC[C@H]1O[C@@](C#N)(c2ccc3c(N)ncnn23)[C@](C)(O)[C@@H]1OC(=O)C(C)C)Oc1ccccc1 [GS-6620],Activity,Hepatitis C virus [1],1.73 log10IU/ml
same,Activity,Hepatitis C virus [2],1.14 log10IU/ml
same,Stability,[3],Stable
same,MTD,Homo sapiens,900 mg
same,EC50,Hepatitis C virus [4],0.068 µM
same,Activity,Hepatitis C virus [5],1.63 log10IU/ml
C[C@@]1(O)[C@H](O)[C@@H](CO)O[C@H]1c1ccc2c(N)ncnn12,inhibition,[6],21%
same,NOAEL at 168 h,[7],< 5 mg/kg/day
same,Activity,Rattus norvegicus,Toxic
C[C@@]1(c2ccc3c(N)ncnn23)O[C@H](CO)[C@@H](O)[C@@]1(C)O,IC50,[8],55 µM
same,inhibition,[6],0.08%
same,EC50,Hepatitis C virus [9],> 89 µM
CC(C)OC(=O)[C@H](C)NP(=O)(OC[C@H]1O[C@@](C#N)(c2ccc3c(N)ncnn23)[C@](C)(O)[C@@H]1OC(=O)C(C)C)Oc1ccccc1 (stereo partly drawn),Ratio EC50,Hepatitis C virus [10],>95
same,Cmax,Syrian golden hamster [11],3.67 µM
same,logD,[12],2.9
same,NOAEL at 168 h,[13],> 300 mg/kg/day
same,CC50 at 72 h,[14],47 µM
same,NOAEL at 168 h,[15],> 75 mg/kg/day
same,efflux ratio at 100 µM,[16],< 2
same,Cmax,Syrian golden hamster [17],4.5 µM
same,Stability,[3],Stable
same,Fa,[18],88%
same,EC50,Hepatitis C virus [9],0.61 µM
